Results taken from article PMC6745243 (Bioorganic & medicinal chemistry letters, 2019).
Several values for one entry are separate records, joined by “and”; a condition that tells them apart may be missing. Equal values may be shown once. Read-outs that look alike come from different tables or passages of the source.

Columns and labels:
[1] = Human; ref Ghoshal, et al. Mol Metab. 2016; cited from earlier work
IP6K family = details: cited from earlier work
Aqueous solubility = format: physicochemical
[2] = Mouse; ref Ghoshal, et al. Mol Metab. 2016; cited from earlier work
IP6K3 = biological target: T1, IP6K3 (Homo sapiens, UniProt Q96PC2); assay: ADP-Glo Max assay, purified IP6K3; format: biochemical; details: IP6K3 over IP6K1
T1 sequence (Q96PC2 1-410): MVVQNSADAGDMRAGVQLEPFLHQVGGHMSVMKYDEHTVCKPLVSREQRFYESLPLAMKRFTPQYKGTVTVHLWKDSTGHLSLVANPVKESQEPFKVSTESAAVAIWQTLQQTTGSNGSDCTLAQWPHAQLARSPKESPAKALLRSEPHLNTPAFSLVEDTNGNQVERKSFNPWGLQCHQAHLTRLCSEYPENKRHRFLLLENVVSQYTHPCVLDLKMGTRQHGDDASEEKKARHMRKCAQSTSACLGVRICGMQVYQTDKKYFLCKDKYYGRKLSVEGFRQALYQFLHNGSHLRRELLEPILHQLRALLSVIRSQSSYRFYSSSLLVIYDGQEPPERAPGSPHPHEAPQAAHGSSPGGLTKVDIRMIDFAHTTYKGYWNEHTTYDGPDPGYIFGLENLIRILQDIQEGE

[3] = tested on: 58 kinases (diversity panel); assay: Off-target kinase diversity panel at Eurofins; format: biochemical; details: 10μM, 58 kinases tested
In short: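 Kinase panel included metabolically important enzymes, among them GSK3β, AKT, mTOR and PI3K.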

IP6K2 = biological target: T2, IP6K2 (Homo sapiens, UniProt Q9UHH9); assay: ADP-Glo Max assay, purified IP6K2; format: biochemical; details: IP6K2 over IP6K1
T2 sequence (Q9UHH9 1-426): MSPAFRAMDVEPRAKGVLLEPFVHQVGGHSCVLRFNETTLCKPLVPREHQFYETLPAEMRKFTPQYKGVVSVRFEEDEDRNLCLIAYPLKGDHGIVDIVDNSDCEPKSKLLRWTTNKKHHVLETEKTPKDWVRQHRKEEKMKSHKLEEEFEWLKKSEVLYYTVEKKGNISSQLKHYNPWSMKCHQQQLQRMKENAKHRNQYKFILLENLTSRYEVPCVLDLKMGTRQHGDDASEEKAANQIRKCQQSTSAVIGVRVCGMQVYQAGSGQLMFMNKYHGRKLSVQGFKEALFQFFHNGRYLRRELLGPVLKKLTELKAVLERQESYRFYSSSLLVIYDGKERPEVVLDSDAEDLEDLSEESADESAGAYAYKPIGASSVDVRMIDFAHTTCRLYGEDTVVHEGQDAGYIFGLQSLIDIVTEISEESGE

Row | Selectivity (Ki/Ki IP6K1) (IP6K3) [fold] | Number of kinases not significantly inhibited (inactive) [3] [kinases] | Number of kinases potently inhibited ([3]; 3 of RAF/MAPK pathway and casein kinase γ) [kinases] | Selectivity (Ki/Ki IP6K1) (IP6K2) | Structure (SMILES) | Microsome stability (t1/2) [1] | IP6K selectivity (IP6K family; between IP6K isoforms, ref Padmanabhan, et al. J Biol Chem 2009) | Potency against the IP6K family (IP6K family) | Solubility (Aqueous solubility; 2% DMSO) | Solubility (Aqueous solubility; aqueous buffers) | Microsome stability (t1/2) [2]
1 |  |  |  |  | O=[N+]([O-])c1ccc(CNc2nc(NCc3cccc(C(F)(F)F)c3)nc3[nH]cnc23)cc1 [Compound 1, N2-(m-trifluorobenzyl)-N6-(p-nitrobenzyl) purine] | Human 32 min ^** | Not selective ^* | low micromolar potency | Mostly insoluble in 2% DMSO | sparingly soluble | Mouse 9 min ^**
2 | ~50 | 54 | 4 | ~ 25 fold and 25 fold | COc1ccc2c(CCNc3nc(NCc4ccc(=O)[nH]c4)c4nc[nH]c4n3)c[nH]c2c1 [Compound 24] |  |  |  |  |  | 
